Five molecules from ChEMBL document CHEMBL1139583, “Design, synthesis and evaluation of racemic 1-(4-hydroxyphenyl)-2-[3-(substituted phenoxy)-2-hydroxy-1-propyl]amino-1-propanol hydrochlorides as novel uterine relaxants” (Bioorg Med Chem Lett, 2005) can be followed below.

One assay is filed under the species Rattus norvegicus. In words: Inhibition of oxytocin induced contraction required for uterine relaxant activity in isolated rat uterus preparation. It counts as functional.
In the case of `COCCc1ccc(OCC(O)CNC(C)C(O)c2ccc(O)cc2)cc1.Cl` (centres undefined), the IC50 was 6.02 µmol.

Molecule `CC(NCC(O)COc1ccc(CC(N)=O)cc1)C(O)c1ccc(O)cc1.Cl` (centres undefined) returned an IC50 of 6.32 µmol.

Regarding `CC(=O)Nc1ccc(OCC(O)CNC(C)C(O)c2ccc(O)cc2)cc1.Cl` (centres undefined), the IC50 was determined as 6.07 µmol.

In turn, `CC(=O)Nc1ccc(OCC(O)CNC(C)C(O)c2ccc(O)cc2)c(C(C)=O)c1.Cl` (centres undefined) displayed an IC50 of 6.58 µmol.

On to `CC(COc1ccccc1)NC(C)C(O)c1ccc(O)cc1.Cl` (centres undefined) [ISOXSUPRINE HYDROCHLORIDE], for which the IC50 came to 9.15 µmol.

For another assay, the species on record is Rattus norvegicus. In words: cAmp released in rat at 10 mg. It counts as functional. Summed up:
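Oral dosing of virgin female Sprague–Dawley rats in oestrus. Rats killed 3 h later. Uterine strips weighed and homogenized in Tris–EDTA, then centrifuged at 12,000g. Supernatant TCA removed by ether extraction and pH set to 7.5. cAMP measured by [³H]cAMP competitive binding assay against 0–16 pmol standards, 2 h at 2–8 °C, charcoal separation, scintillation counting.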
As to `COCCc1ccc(OCC(O)CNC(C)C(O)c2ccc(O)cc2)cc1.Cl` (centres undefined), the Activity amounted to 3.66 pmol.

With `CC(NCC(O)COc1ccc(CC(N)=O)cc1)C(O)c1ccc(O)cc1.Cl` (centres undefined), the Activity is 3.56 pmol.

Take `CC(=O)Nc1ccc(OCC(O)CNC(C)C(O)c2ccc(O)cc2)cc1.Cl` (centres undefined): the Activity stood at 3.48 pmol.

Consider `CC(=O)Nc1ccc(OCC(O)CNC(C)C(O)c2ccc(O)cc2)c(C(C)=O)c1.Cl` (centres undefined), for which the Activity was 3.53 pmol.

Take `CC(COc1ccccc1)NC(C)C(O)c1ccc(O)cc1.Cl` (centres undefined) [ISOXSUPRINE HYDROCHLORIDE]: the Activity was found to be 5.03 pmol.

A further assay is filed under the species Rattus norvegicus. Briefly: Delayed onset of labour in rat by comparing with control at 10 mg. The format is functional. Summed up:
(§1)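 Pregnant Sprague–Dawley rats, six per dose group, dosed orally at 10 and 15 mg/kg/day from gestation day 13 to 21. Reference agent given at 10 mg/kg/day p.o. Onset of labour compared with control.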
Take `COCCc1ccc(OCC(O)CNC(C)C(O)c2ccc(O)cc2)cc1.Cl` (centres undefined): the Activity came to 27.1 h.

`CC(NCC(O)COc1ccc(CC(N)=O)cc1)C(O)c1ccc(O)cc1.Cl` (centres undefined) came in with an Activity of 24 h.

`CC(=O)Nc1ccc(OCC(O)CNC(C)C(O)c2ccc(O)cc2)cc1.Cl` (centres undefined) returned an Activity of 25 h.

Consider `CC(=O)Nc1ccc(OCC(O)CNC(C)C(O)c2ccc(O)cc2)c(C(C)=O)c1.Cl` (centres undefined), for which the Activity was determined as 23.7 h.

In the case of `CC(COc1ccccc1)NC(C)C(O)c1ccc(O)cc1.Cl` (centres undefined) [ISOXSUPRINE HYDROCHLORIDE], the Activity stood at 31.6 h.

For a further assay, the species on record is Rattus norvegicus. Briefly: Delayed onset of labour in rat by comparing with control at 15 mg. It counts as functional. The method in brief: as §1
The molecule `COCCc1ccc(OCC(O)CNC(C)C(O)c2ccc(O)cc2)cc1.Cl` (centres undefined) displayed an Activity of 33.7 h.

Turning to `CC(NCC(O)COc1ccc(CC(N)=O)cc1)C(O)c1ccc(O)cc1.Cl` (centres undefined), the Activity stood at 31.7 h.

Molecule `CC(=O)Nc1ccc(OCC(O)CNC(C)C(O)c2ccc(O)cc2)cc1.Cl` (centres undefined) returned an Activity of 31.8 h.

In turn, `CC(=O)Nc1ccc(OCC(O)CNC(C)C(O)c2ccc(O)cc2)c(C(C)=O)c1.Cl` (centres undefined) had an Activity of 30.1 h.
